Experimental data reported in PMC7993273 (Clinical and Translational Science, 2021).
Where “and” joins values, the source holds several entries; their conditions need not be identical. Identical values can stand only once.

Assays:
Population PK model = assay type: in vivo, human
[1] = assay type: in vivo, human; conditions: 160 mg b.i.d.
Procedure, shortened: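 Final population PK model built from 4,925 plasma samples from 632 healthy volunteers and B-cell malignancy patients, on oral doses of 20–320 mg q.d. or b.i.d. Plasma levels were measured by validated HPLC-MS/MS (LLOQ 1 ng/mL). Steady-state AUCss, Cmax,ss and Cmin,ss were simulated for repeated 160 mg b.i.d. dosing, comparing 5th/95th-percentile covariate values against a median-covariate typical patient.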

[2] = Exposure at the 480-mg dose in HVs, study BGB-3111-106; assay type: in vivo, human
[3] = cited from earlier work
[4] = oral, patients with B-cell malignancies

Ka, final model estimate (95% CI) (Population PK model; absorption rate constant): 0.526 (0.525, 0.526) 1/hour
D1, bootstrap estimate median (2.5–97.5 percentiles) (Population PK model; bootstrap of 1,000 datasets): 1.114 (0.974, 1.265) hour
IIV D1, bootstrap estimate median (2.5–97.5 percentiles) (Population PK model; bootstrap of 1,000 datasets): 62.2 (51.9, 72.4)
IIV Q/F, bootstrap estimate median (2.5–97.5 percentiles) (Population PK model; bootstrap of 1,000 datasets): 103 (83.9, 118)
IIV Vc/F, bootstrap estimate median (2.5–97.5 percentiles) (Population PK model; bootstrap of 1,000 datasets): 39.2 (25.9, 57.8)
IIV Vp/F, bootstrap estimate median (2.5–97.5 percentiles) (Population PK model; bootstrap of 1,000 datasets): 80.4 (58.9, 94.6)
IOV D1, bootstrap estimate median (2.5–97.5 percentiles) (Population PK model; bootstrap of 1,000 datasets): 62.2 (51.9, 72.4)
IOV Vc/F, bootstrap estimate median (2.5–97.5 percentiles) (Population PK model; bootstrap of 1,000 datasets): 65.9 (49.4, 76.8)
Ka, bootstrap estimate median (2.5–97.5 percentiles) (Population PK model; bootstrap of 1,000 datasets): 0.524 (0.481, 0.591) 1/hour
Q/F, bootstrap estimate median (2.5–97.5 percentiles) (Population PK model; bootstrap of 1,000 datasets): 25.6 (19.9, 32.3) L/hour
Vc/F, bootstrap estimate median (2.5–97.5 percentiles) (Population PK model; bootstrap of 1,000 datasets): 115 (88.4, 151) L
Vp/F, bootstrap estimate median (2.5–97.5 percentiles) (Population PK model; bootstrap of 1,000 datasets): 363 (274, 513) L
CL/F (HV), bootstrap estimate median (2.5–97.5 percentiles) (Population PK model; bootstrap of 1,000 datasets, healthy volunteers): 119 (110, 127) L/hour
CL/F (patient), bootstrap estimate median (2.5–97.5 percentiles) (Population PK model; bootstrap of 1,000 datasets, patient): 169 (162, 178) L/hour
effect of co-administration with PPIs and other ARAs on the PKs (Population PK model; covariate analysis, patients in clinical studies): did not appear to significantly impact
D1, final model estimate (95% CI) (Population PK model; duration of zero-order absorption into the depot compartment): 1.13 hour and 1.128 (1.125, 1.131) hour
coefficient of variance of elimination t 1/2 (Population PK model; final population PK model): 40.0%
CL/F (HV), final model estimate (95% CI) (Population PK model; healthy volunteers): 118 (107, 130) L/hour
Q/F, final model estimate (95% CI) (Population PK model; human, in vivo): 26.5 L/hour and 26.5 (26.3, 26.7) L/hour
Vc/F, final model estimate (95% CI) (Population PK model; human, in vivo): 112 L and 112 (111, 113) L
Vp/F, final model estimate (95% CI) (Population PK model; human, in vivo): 345 L and 345 (343, 347) L
half-life (Population PK model; human, plasma, oral): 3.44 h
IIV D1, final model estimate (95% CI) (Population PK model; interindividual variability): 62.3 (57.1, 67.1)
IIV Q/F, final model estimate (95% CI) (Population PK model; interindividual variability): 102 (97.8, 106)
IIV Vc/F, final model estimate (95% CI) (Population PK model; interindividual variability): 37.1 (NA, 53.1)
IIV Vp/F, final model estimate (95% CI) (Population PK model; interindividual variability): 86.4 (71.3, 99.3)
IIV estimated for CL/F (Population PK model; interindividual variability): 36.7%
IIV estimated for Vc/F (Population PK model; interindividual variability): 37.1%
IOV Vc/F, final model estimate (95% CI) (Population PK model; interoccasion variability): 67.5 (66.8, 68.3)
AUC ([1]; human, plasma, oral, 160 mg, total daily AUC, typical patient): 1890 ng·h/mL
Structure (SMILES): C=CC(=O)N1CCC([C@@H]2CCNc3c(C(N)=O)c(-c4ccc(Oc5ccccc5)cc4)nn32)CC1 [zanubrutinib, Zanubrutinib]
absorption rate constant (Population PK model; typical patient with ALT of 18 U/L): 0.526 hour^‐1
CL/F (patient), final model estimate (95% CI) (Population PK model; typical patient with B-cell malignancy, ALT 18 U/L): 170 L/hour and 170 (169, 170) L/hour
magnitude of effect of ALT on AUCss [1]: < 15%
magnitude of effect of ALT on Cmax,ss [1]: < 10%
magnitude of effect of ALT on Cmin,ss [1]: < 30%
dose dependence of exposure at the 480-mg dose [2]: less than dose‐proportional increase in exposure
systemic accumulation after multiple-dose administration ([3]; 40 mg to 320 mg q.d. and 160 mg b.i.d.): limited systemic accumulation
dose dependence of Cmax and AUC0–∞ ([3]; doses from 40 mg to 320 mg): dose‐proportional increase
mean terminal elimination half-life (t 1/2) [3, 4]: 2 to 4 h
median time to peak plasma concentration (Tmax) [3, 4]: 2 h
